Results taken from ChEMBL document CHEMBL6153064, “Structure-based discovery of novel diarylpyrimidines as potent and selective Non-Nucleoside reverse transcriptase inhibitors: From CH(CN)-Biphenyl-Diarylpyrimidines to CNNH2-Biphenyl-Diarylpyrimidines” (Eur J Med Chem, 2025).

Columns and labels:
[1] = system: Human immunodeficiency virus 1; experiment: Antiviral activity against wild type HIV-1 IIIB infected in human MT4 cells […]; format: functional, organism-based; settings: Human immunodeficiency virus 1, IIIB
[2] = Cytotoxicity against human MT4 cells by MTT assay; format: toxicity, cell-based
[3] = Selectivity index, ratio of CC50 for cytotoxicity against human MT4 cells to EC50 for antiviral activity against wild type HIV-1 IIIB infected in human MT4 cells; format: toxicity, cell-based; settings: read-out: Ratio CC50/EC50
Summary of the method: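 Selectivity index calculated as CC50/EC50 ratio, both values from MTT viability readout in MT-4 cells, antiviral arm using wild-type HIV-1 IIIB.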

[4] = system: Human immunodeficiency virus 1; experiment: Antiviral activity against HIV-1 harboring L100I mutant infected in human MT4 cells […]; format: functional, organism-based; settings: Human immunodeficiency virus 1, MT4
[5] = system: Human immunodeficiency virus 1; experiment: Antiviral activity against HIV-1 harboring K103N mutant infected in human MT4 cells […]; format: functional, organism-based; settings: Human immunodeficiency virus 1, MT4
[6] = system: Human immunodeficiency virus 1; experiment: Antiviral activity against HIV-1 harboring Y181C mutant infected in human MT4 cells […]; format: functional, organism-based; settings: Human immunodeficiency virus 1, MT4
[7] = system: Human immunodeficiency virus 1; experiment: Antiviral activity against HIV-1 harboring E138K mutant infected in human MT4 cells […]; format: functional, organism-based; settings: Human immunodeficiency virus 1, MT4
[8] = target: Human immunodeficiency virus type 1 reverse transcriptase (Human immunodeficiency virus 1, UniProt Q72547); experiment: Inhibition of wild type HIV-1 Reverse transcriptase
[9] = target: Human immunodeficiency virus type 1 reverse transcriptase (Human immunodeficiency virus 1) (UniProt Q72547); experiment: Potency index, ratio of Nevirapine IC50 to test compound IC50 for inhibition of wild type HIV-1 Reverse transcriptase
[10] = system: Human immunodeficiency virus 1; experiment: Antiviral activity against HIV-1 harboring Y188L mutant infected in human MT4 cells assessed as inhibition of virus-induced cytopathic effect by MTT assay; settings: Human immunodeficiency virus 1, MT4
[11] = system: Human immunodeficiency virus 1; experiment: Potency index, ratio of Efavirenz EC50 to test compound EC50 for antiviral activity against HIV-1 harboring K103N mutant infected in human MT4 cells […]; format: functional
[12] = system: Human immunodeficiency virus 1; experiment: Potency index, ratio of Efavirenz EC50 to test compound EC50 for antiviral activity against HIV-1 harboring Y188L mutant infected in human MT4 cells […]; format: functional
[13] = system: Human immunodeficiency virus 1; experiment: Potency index, ratio of Nevirapine EC50 to test compound EC50 for antiviral activity against HIV-1 harboring E138K mutant infected in human MT4 cells […]; format: functional
[14] = Stability in human plasma assessed as parent compound remaining measured immediately; format: ADME, cell-free; settings: read-out: Stability
[15] = Stability in human plasma assessed as parent compound remaining measured at 15 mins; format: ADME, cell-free; settings: read-out: Stability
[16] = Stability in human plasma assessed as parent compound remaining measured at 30 mins; format: ADME, cell-free; settings: read-out: Stability
[17] = Stability in human plasma assessed as parent compound remaining measured at 60 mins; format: ADME, cell-free; settings: read-out: Stability
[18] = Stability in human plasma assessed as parent compound remaining measured at 120 mins; format: ADME, cell-free; settings: read-out: Stability
[19] = Stability in human plasma assessed as parent compound remaining measured at 300 mins; format: ADME, cell-free; settings: read-out: Stability
[20] = Stability in human plasma assessed as half life; format: ADME, cell-free
[21] = Metabolic stability in human liver microsomes assessed as half life; format: ADME, Microsome
Summary of the method: (§1)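 Incubation with human liver microsomes; half-life obtained from depletion fit (R² reported), intrinsic clearance expressed per mg microsomal protein (μL/min/mg) and scaled to liver (mL/min/kg).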

[22] = Metabolic stability in human microsomes assessed as intrinsic clearance; format: ADME, Microsome; settings: read-out: CLH; summary of the method: as §1
[23] = Acute toxicity in ICR mouse at 2 g/Kg, po measured for 2 weeks; format: organism-based; settings: in vivo, 2000 mg/kg, 336 h
Summary of the method: (§2)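 Healthy female and male ICR mice were given a single oral dose of 2 g/kg. Growth, death and toxic symptoms were followed over 2 weeks and compared with a control group.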

[24] = Acute toxicity in ICR mouse assessed as animal death at 2 g/Kg, po measured for 2 weeks; format: organism-based; settings: in vivo, 2000 mg/kg, 336 h; summary of the method: as §2
[25] = Acute toxicity in ICR mouse assessed as adverse symptoms at 2 g/Kg, po measured for 2 weeks; format: organism-based; settings: in vivo, 2000 mg/kg, 336 h; summary of the method: as §2
[26] = Acute toxicity in ICR mouse assessed as change in ALT level at 2 g/Kg, po measured after 14 days; format: organism-based; settings: in vivo, 2000 mg/kg, 336 h, time 14 day
Summary of the method: (§3)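 ICR mice of both sexes received a single oral 2 g/kg dose. On day 14 after dosing, blood was examined for ALT, AST, CREA, UREA and CKMB and compared with control groups.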

[27] = Acute toxicity in ICR mouse assessed as change in AST level at 2 g/Kg, po measured after 14 days; format: organism-based; settings: in vivo, 2000 mg/kg, 336 h, time 14 day; summary of the method: as §3
[28] = Acute toxicity in ICR mouse assessed as change in CREA level at 2 g/Kg, po measured after 14 days; format: organism-based; settings: in vivo, 2000 mg/kg, 336 h, time 14 day; summary of the method: as §3
[29] = Acute toxicity in ICR mouse assessed as change in UREA level at 2 g/Kg, po measured after 14 days; format: organism-based; settings: in vivo, 2000 mg/kg, 336 h, time 14 day; summary of the method: as §3
[30] = Acute toxicity in ICR mouse assessed as change in CKMB level at 2 g/Kg, po measured after 14 days; format: organism-based; settings: in vivo, 2000 mg/kg, 336 h, time 14 day; summary of the method: as §3
[31] = Acute toxicity in ICR mouse assessed as brain lesion at 2 g/Kg, po measured after 14 days; format: organism-based; settings: in vivo, 2000 mg/kg, 336 h, time 14 day
Summary of the method: (§4)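 ICR mice, female and male, received one oral 2 g/kg dose. On day 14 after dosing they were dissected, and organs were examined by histopathology against a control group.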

[32] = Acute toxicity in ICR mouse assessed as heart lesion at 2 g/Kg, po measured after 14 days; format: organism-based; settings: in vivo, 2000 mg/kg, 336 h, time 14 day; summary of the method: as §4
[33] = Acute toxicity in ICR mouse assessed as liver lesion at 2 g/Kg, po measured after 14 days; format: organism-based; settings: in vivo, 2000 mg/kg, 336 h, time 14 day; summary of the method: as §4
[34] = Acute toxicity in ICR mouse assessed as spleen lesion at 2 g/Kg, po measured after 14 days; format: organism-based; settings: in vivo, 2000 mg/kg, 336 h, time 14 day; summary of the method: as §4
[35] = Acute toxicity in ICR mouse assessed as lung lesion at 2 g/Kg, po measured after 14 days; format: organism-based; settings: in vivo, 2000 mg/kg, 336 h, time 14 day; summary of the method: as §4
[36] = Acute toxicity in ICR mouse assessed as […] kidney at 2 g/Kg, po measured after 14 days; format: organism-based; settings: in vivo, 2000 mg/kg, 336 h, time 14 day; summary of the method: as §4

SMILES | EC50 [1] [nM] | CC50 [2] [nM] | selectivity ratio [3] | EC50 [4] [nM] | EC50 [5] [nM] | EC50 [6] [nM] | EC50 [7] [nM] | IC50 [8] [nM] | Ratio IC50 [9] | EC50 [10] [nM] | remaining at 0 min [14] [%] | remaining at 0.25 h [15] [%] | remaining at 0.5 h [16] [%] | remaining at 1 h [17] [%] | remaining at 2 h [18] [%] | remaining at 5 h [19] [%] | half-life [20] [h] | microsomal CLint [22] [µL/min/mg] | further results
CNC(c1ccnc(Nc2ccc(C#N)cc2)n1)c1ccc(-c2ccc(C#N)cc2)cc1OC(F)(F)F (centres undefined) | 56 | 18000 | 313 | 1940 | 1460 | 2220 | 320 | 2000 | 0.38 | ≥ 7210 | – | – | – | – | – | – | – | – | –
COc1cc(-c2ccc(C#N)cc2)ccc1/C(=N\N)c1ccnc(Nc2ccc(C#N)cc2)n1 | 5 | 54000 | 11000 | 7 | 10 | 22 | 21 | 81 | – | 148 | 100 | 104 | 101 | 101 | 98.2 | 94.7 | > 5 | 37 | Ratio EC50 [11]: 8.6; Ratio EC50 [12]: 2; Ratio EC50 [13]: 7.5; half-life [21]: 0.625 h; Activity [23]: Non-toxic; Activity [24]: Non-toxic; Activity [25]: Non-toxic; Activity [26]: Non-toxic; Activity [27]: Non-toxic; Activity [28]: Non-toxic; Activity [29]: Non-toxic; Activity [30]: Non-toxic; Activity [31]: Non-toxic; Activity [32]: Non-toxic; Activity [33]: Non-toxic; Activity [34]: Non-toxic; Activity [35]: Non-toxic; Activity [36]: Non-toxic
CNC(c1ccnc(Nc2ccc(C#N)cc2)n1)c1ccc(-c2ccc(C#N)cc2)cc1F (centres undefined) | 64 | 13000 | 196 | ≥ 11000 | 10500 | 1910 | 368 | 783 | 0.96 | > 12700 | – | – | – | – | – | – | – | – | –
Cc1cc(/C=C/C#N)cc(C)c1Nc1ccnc(Nc2ccc(C#N)cc2)n1 [RILPIVIRINE] | – | – | – | – | – | – | – | – | – | – | 100 | 102 | 99.4 | 99.3 | 95.3 | 97.4 | > 5 | 108 | –
CNC(c1ccnc(Nc2ccc(C#N)cc2)n1)c1ccc(-c2ccc(C#N)cc2)cc1OC (centres undefined) | 36 | 13000 | 354 | 2330 | 941 | 1300 | 224 | 963 | 0.78 | 7320 | – | – | – | – | – | – | – | – | –
CNC(c1ccnc(Nc2ccc(C#N)cc2)n1)c1ccc(-c2ccc(C#N)cc2)cc1C(F)(F)F (centres undefined) | 39 | 15000 | 363 | 2440 | 1340 | 1180 | 184 | 495 | 1.5 | 7510 | – | – | – | – | – | – | – | – | –
Cc1cc(C#N)cc(C)c1Oc1nc(Nc2ccc(C#N)cc2)nc(N)c1Br [ETRAVIRINE] | – | > 4600 | – | – | – | – | – | – | – | 20 | 100 | 102 | 95.4 | 97 | 92.1 | 78.5 | > 5 | 21.1 | half-life [21]: 1.09 h
